Laboratory results from the EternaBench riboswitch data.

Tested on: MS2 coat protein
Assay: apparent Kd, MS2 coat protein; higher = weaker binding; RNA-MaP array; theophylline 2 mM where present
Method in brief: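 Each design was made on Illumina sequencing-chip clusters by stalled E. coli RNA polymerase and titrated with SNAP-549-labelled MS2 coat protein from 0.7 or 1.5 nM, doubling to 3 µM, in the absence and then the presence of constant ligand. The buffer was 100 mM Tris-HCl pH 7.5, 80 mM KCl, 4 mM MgCl2, BSA, DTT, yeast tRNA and Tween-20. The apparent Kd is the median of filtered per-cluster fits of binding curves, with green signal normalised to red-channel RNA signal and control-cluster median Fmax.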

[1] = designed as: OFF switch for theophylline, no ligand
[2] = ligand present: theophylline, designed as: OFF switch for theophylline
[3] = designed as: ON switch for theophylline, no ligand
[4] = ligand present: theophylline, designed as: ON switch for theophylline

Sequence | apparent Kd [1] | apparent Kd [2] | apparent Kd [3] | apparent Kd [4]
ACAUGAGGAUCACCCAUGUUCCUCUUUGAUACCAGUGAGUUGUUUCGCCCUUGGCAGCGAGUUUUUUUUUUUUUGUUUUGUUUGG | 274 nM | 390 nM | – | –
ACAUGAGGAUCACCCAUGUUCCUCAUUGAUACCAGUGAAUUUAGACGCCCUUGGCAGCGAGUUUUUGAAGAAGAAGUUUUUUUUU | 545 nM | 1080 nM | – | –
CUUGUCGUAACUGAUACCAGUGUACUGACAUGAGGAUCACCCAUGUUGGGUUUUGUUGUACACCCUUGGCAGCAGAAUCGAUAAG | 73.8 nM | 121 nM | – | –
UUUAAAAUAACAGAUACCAGCGUGUUAUAAAACAUGAGGAUCACCCAUGUAGUGAUCAAGCGCCCUUGGCAGCUGGUAUUUUAGG | – | – | 151 nM | 167 nM
GGUAGCAGGACUGAUACCAGUCCAGCGAAUCAUACGACGCAACAUGAGGAUCACCCAUGUGACCCUUGGCAGCAGUCUGCUACCG | – | – | 25.4 nM | 12.8 nM
AGACAUGAGGAUCACCCAUGUAGCAUGGAUACCAGAUGUAGAUUUAUCCCUUGGCAGCUGUGGUAAAGUGAUGCAUUGCUCCUAG | 37.8 nM | 42.2 nM | – | –
UGGCAGGAGUGAUCCUCCUGCCAAGGUGAUACCAGCAUCGAAAGAUGCCCUUGGCAGCACCAACAUGAGGAUCACCCAUGUAAUA | – | – | 108 nM | 47.9 nM
ACAUGAGGAUCACCCAUGUUCCUCGCCGAUACCAGUGAAGAAUUACGCCCUUGGCAGCGGAAUGAGUGUUUUGGAGAUGAGGUAC | 62.4 nM | 107 nM | – | –
AACCGAGGCUAUCCACAAAGAAAAUGUGAUACCAGAAUAAUUUUAUUCCCUUGGCAGCAUGACAUGAGGAUCACCCAUGUGUCUU | – | – | 32.3 nM | 35.6 nM
GAAACGUAGGUGGAGCGGUGAAAUGGCGAUACCAGCGUGGAAACAUGCCCUUGGCAGCGUUAGAACAUGAGGAUCACCCAUGUUU | 13.3 nM | 58.2 nM | – | –
GAUGAACAUACUGAUACCAGUGUACUGACAUGAGGAUCACCCAUGUUGGGUUUUGUUGUACACCCUUGGCAGCAGAAUGUUUAUC | 72.2 nM | 78.9 nM | – | –
AAGGUGAUCCGUGAUACCAGCUCAACAUGAGGAUCACCCAUGUAACGGACGAAAGUCCGGAGCCCUUGGCAGCACGGUAAUAAUA | – | – | 11.2 nM | 11.4 nM
UCGACAGUGAACGAUACCAGCGUCACGUGGCCGGUGGUCACAUGAGGAUCACCCAUGUAACGCCCUUGGCAGCGUGCACGUAUCA | 20.6 nM | 182 nM | – | –
GCUGGGUGCGCAAGGACCUGGCGUUGCGAUACCAGCACGGUAACGUGCCCUUGGCAGCGCACAUGAGGAUCACCCAUGUGGUGCG | 24.6 nM | 329 nM | – | –
UGUAACAUGAGGAUCACCCAUGUGAGUGAUACCAGACUAGUAUUAGUCCCUUGGCAGCACGUUGGGCGAGUGUAUAGUCUAUGCG | – | – | 112 nM | 110 nM
UAUAUUGUGAUGGAUACCAGCAGAGAAAACGUUUAUCCUAACAUGAGGAUCACCCAUGUAUGCCCUUGGCAGCUGUUGUGAUAUA | 71.4 nM | 46.9 nM | – | –
ACAUGUCUUAUAGAUACCAGACAGGACAUGAGGAUCACCCAUGUAAUGUAUACAUGCAGAGUCCCUUGGCAGCUAAGGUCAUAGA | – | – | 77.6 nM | 66.3 nM
GUAUGGAAACAUACUAGGGUAUCGUGAGAUACCAGUACAGAAAUGUACCCUUGGCAGCUCGCGCAUACAUGAGGAUCACCCAUGU | 18.8 nM | 29.3 nM | – | –
GAUCUUGCGGGCGCCCGCAAGGUUGCGGAUACCAGCGAGAUUAAUCGCCCUUGGCAGCCGAACAUGAGGAUCACCCAUGUCGGAC | – | – | 9.62 nM | 15.3 nM
UGCGUACAUGAGGAUCACCCAUGUAUAGAUACCAGUCACCCAUGUGGCCCUUGGCAGCUAACAUGAGGAUCACUACAUGAGGAUC | 34.5 nM | 141 nM | – | –
AGUACACGAACUGAUACCAGCCGGACAUGAGGAUCACCCAUGUCCUACCUCUGUUCGGUUGGCCCUUGGCAGCAGUUCGUGUACA | – | – | 81.6 nM | 121 nM
ACAUGAGGAUCACCCAUGUGCCGUCUUGAUACCAGACCCGAAGUAGUCCCUUGGCAGCAACUACGUGACGGUCGCGCAUGUGUAG | 19.8 nM | 28.7 nM | – | –
ACCAUGUAAUCAGAUACCAGACAUCUUUUAAAUCAUAUUACAUGAGGAUCACCCAUGUUGGUCCCUUGGCAGCUGAAAUAUUUCA | – | – | 356 nM | 109 nM

Sequence | apparent Kd [1] | apparent Kd [2] | apparent Kd [3] | apparent Kd [4]
UAAAACAUGAGGAUCACCCAUGUAAAUGAUACCAGAGUGAUGAUCCUCCCUUGGCAGCAUAACGCUGAUUGAUUACAAUCAGCGA | – | – | 95.9 nM | 267 nM
AUUGCGAGUGAGUCGUGUAACGAUUCAGAUACCAGGCAUUUCGUUGUCCCUUGGCAGCUGUCUUACAUGAGGAUCACCCAUGUUA | 52.3 nM | 106 nM | – | –
GUUAUAUUAAUUGAUACCAGCGAGAAAACAUGAGGAUCACCCAUGUUCGCCCAUGUUAAGCGCCCUUGGCAGCAAUUUUAUUAGC | 30.6 nM | 91.6 nM | – | –
UCCUCAUGGCAUGAUACCAGACCUAACAUGAGGAUCACCCAUGUAUCAGGCAAUUGUUACGUCCCUUGGCAGCAUGUAUGCCGAC | – | – | 70.2 nM | 138 nM
GAUAGUUGAUGGGAUACCAGCCUACACAUGAGGAUCACCCAUGUGAUUCGUGUACGACUGGGCCCUUGGCAGCCCAUAUUGUGUA | – | – | 107 nM | 55.1 nM
ACAUGAGGAUCACCCAUGUUCCUCAUUGAUACCAGUGAAUUUAGACGCCCUUGGCAGCGAGUUUUUUAAGAAGAAGUUUUUUUUU | 421 nM | 1110 nM | – | –
CCCAACAGUGAUGCCGGUGUUGGUGGUGAUACCAGCGUCUUAUGGCGCCCUUGGCAGCACCAACAUGAGGAUCACCCAUGUGAAA | – | – | 55.2 nM | 409 nM
AGUAAUCUAACAGAUACCAGACGGUAUAUAACAUGAGGAUCACCCAUGUCUUGGGUGUACGUCCCUUGGCAGCUGAAAAUGAUAA | – | – | 567 nM | 383 nM
ACGACGCAUAGUGAUACCAGUAGAACAUGAGGAUCACCCAUGUCUGUGGCGCUCCGCCUCUGCCCUUGGCAGCACUAUGCGUCAG | – | – | 12.4 nM | 18.6 nM
ACAUGAGGAUCACCCAUGUCAGGGCACGAUACCAGCUGAUCCGAUGGCCCUUGGCAGCGUGACGUGUGGUCAUGAGGAUCACCCG | – | – | 189 nM | 156 nM
UUUACAUGAGGAUCACCCAUGUGCCAUGAUACCAGACAUGAAAAUGUCCCUUGGCAGCAUGAAUGAUUCAUAGGAUAAUUAUGGG | – | – | 99.2 nM | 98.8 nM
UUAUUUAUAAUGGAUACCAGUAUAAUGGCCGCAAAUCCUGACAUGAGGAUCACCCAUGUAUGCCCUUGGCAGCUGUUAUGGGUUU | 41.1 nM | 57.6 nM | – | –
UCGUGUAUAUCGGAUACCAGUGAAAUCGAUACAUGAGGAUCACCCAUGUGAGAGGAUGUACACCCUUGGCAGCUGUAUAUAUCUG | – | – | 24.3 nM | 13.6 nM
GAUGAACUAUUUGAUACCAGACUACAUGAGGAUCACCCAUGUGAGUUUCCUCCUCUGCCAGUCCCUUGGCAGCAAAUAGUUUAUC | 56.5 nM | 148 nM | – | –
UAUAUAUGGAUGGAUACCAGCAGAGAAAACGUUUAUCCUAACAUGAGGAUCACCCAUGUAUGCCCUUGGCAGCUGUUUAUAUAUA | 26.6 nM | 29.1 nM | – | –
AGACAUGAGGAUCACCCAUGUAGCAUGGAUACCAGAUGUAGAUUAGUCCCUUGGCAGCUGUGGUAAAGUGAUGCAUUGCUCCUAG | 49.2 nM | 47.4 nM | – | –
GAGCUGAUGUAGAGCCUUUAGUUCUGAGAUACCAGUACAGAAAUGUACCCUUGGCAGCUCAGCUUUACAUGAGGAUCACCCAUGU | 19 nM | 23.7 nM | – | –
AGCGACAUGCAUGAUACCAGCUACAUGAGGAUCACCCAUGUACGUCAGUAAUGACUGUGUAGCCCUUGGCAGCAUAGAGCAUGUA | 17.5 nM | 44.5 nM | – | –
AGACAUGUAAGAUAAUUGACUUUUACAGAUACCAGACUGUCUAAUGUCCCUUGGCAGCUGCAUUACAUGAGGAUCACCCAUGUUA | 19.2 nM | 17.9 nM | – | –
UUCAAAGGGAACGGUGCUGGUAACAGAGAUACCAGAGUAAUAAUACUCCCUUGGCAGCUCAUAACAUGAGGAUCACCCAUGUAAU | 13.4 nM | 16.6 nM | – | –
AACCGAGGCUAUCCUCUCCGCCUAUGUGAUACCAGAAUAAUUUUAUUCCCUUGGCAGCAUGACAUGAGGAUCACCCAUGUCUCUU | – | – | 17.6 nM | 20.3 nM
UGUAUGUGAUUUGAUACCAGUCCAACUGGUAAAACAUGAGGAUCACCCAUGUAAAAUUGGGACCCUUGGCAGCAAAUCGCAUACU | – | – | 355 nM | 30.1 nM
CGGUUUGUGAUGGAUACCAGCAGAGAAAACGUUUAUCCUAACAUGAGGAUCACCCAUGUAUGCCCUUGGCAGCUGUUGUGGGCUG | 44.7 nM | 45.6 nM | – | –
